The text below walks through data of ChEMBL document CHEMBL1141647, “Novel ofloxacin derivatives: synthesis, antimycobacterial and toxicological evaluation” (Bioorg Med Chem Lett, 2008).

Structures are written as SMILES. Values after ≈ are worked out from the molar mass of the structure shown.

Data set [1] concerns Mycolicibacterium smegmatis. The experiment in a line: Antimycobacterial activity against Mycobacterium smegmatis ATCC 14468 by agar dilution method. Type of data set: functional. The procedure, abridged: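 MC² (M. smegmatis) growth inhibition; MIC99 taken as the lowest concentration giving complete inhibition of bacterial growth, in µM.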
The test system of data set [2] is Mus musculus. The data set can be described thus: Phototoxic effect in UV light irradiated mouse assessed as ear thickness at 140 mg/kg, after 4 hrs relative to control. The data set is classed as ADME, organism-based. Also noted: dose 140 mg/kg. As to conditions: in vivo. The procedure, abridged:
(§1)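 Mice dosed at 140 mg/kg and exposed to UV immediately after dosing. Irradiation ended at 4 h. Ear thickness (mm) was measured at 0 (pre-dose), 4, 24, 48, 72 and 96 h, left and right ears averaged, mean ± SEM. Comparison was against vehicle controls (0.5% aqueous sodium carboxymethylcellulose, 10 mL/kg) and against the 0 h reading.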

For data set [3], the system named is Mus musculus. The experiment in a line: Phototoxic effect in UV light irradiated mouse assessed as ear thickness at 140 mg/kg, after 48 hrs relative to control. Type of data set: ADME, organism-based. Also noted: dose 140 mg/kg. As to conditions: in vivo. Summed up: as §1
Data set [4] has as its system Mus musculus. The data set can be described thus: Phototoxic effect in UV light irradiated mouse assessed as ear thickness at 140 mg/kg, after 72 hrs relative to control. Also noted: dose 140 mg/kg. Type of data set: ADME, organism-based. As to conditions: in vivo. Summed up:
as §1

The subject of data set [5] is Mus musculus. The data set can be described thus: Phototoxic effect in UV light irradiated mouse assessed as number of mouse bearing erythema at 140 mg/kg, after 48 hrs relative to control. The data set is classed as ADME, organism-based. As to conditions: in vivo. On the set-up: dose 140 mg/kg. The procedure, abridged:
(§2)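 Mice received 140 mg/kg and were UV-irradiated immediately after dosing, irradiation ending at 4 h. Both ears were scored for erythema at 0, 4, 24, 48, 72 and 96 h, counted as the number of mice with erythema. Vehicle control was 0.5% aqueous sodium carboxymethylcellulose at 10 mL/kg.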

For data set [6], the system named is Mus musculus. The data set can be described thus: Phototoxic effect in mouse assessed as number of mouse bearing erythema at 140 mg/kg administered before UV light exposure relative to control. The data set is classed as ADME, organism-based. On the set-up: dose 140 mg/kg. As to conditions: in vivo. Summed up:
as §2

Data set [7] relates to Mus musculus. The data set can be described thus: Phototoxic effect in mouse assessed as ear thickness at 140 mg/kg administered before UV light exposure relative to control. On the set-up: dose 140 mg/kg. The conditions noted are these: in vivo. The data set is classed as ADME, organism-based. The procedure, abridged:
as §1

For data set [8], the system named is Mus musculus. The data set can be described thus: Phototoxic effect in UV light irradiated mouse assessed as number of mouse bearing erythema at 140 mg/kg, after 72 hrs relative to control. The data set is classed as ADME, organism-based. On the set-up: dose 140 mg/kg. As to conditions: in vivo. Summed up:
as §2

In data set [9] the test system is Mus musculus. The data set can be described thus: Phototoxic effect in UV light irradiated mouse assessed as ear thickness at 140 mg/kg, after 24 hrs relative to control. Also noted: dose 140 mg/kg. As to conditions: in vivo. Type of data set: ADME, organism-based. Summed up:
as §1

Data set [10] concerns Mus musculus. The data set can be described thus: Phototoxic effect in UV light irradiated mouse assessed as number of mouse bearing erythema at 140 mg/kg, after 96 hrs relative to control. Type of data set: ADME, organism-based. On the set-up: dose 140 mg/kg. As to conditions: in vivo. Summed up: as §2
Data set [11] has as its system Mus musculus. The experiment in a line: Phototoxic effect in UV light irradiated mouse assessed as ear thickness at 140 mg/kg, after 96 hrs relative to control. Type of data set: ADME, organism-based. Also noted: dose 140 mg/kg. The conditions noted are these: in vivo. The procedure, abridged:
as §1

Data set [12] has as its system Mus musculus. The experiment in a line: Phototoxic effect in UV light irradiated mouse assessed as number of mouse bearing erythema at 140 mg/kg, after 24 hrs relative to control. The data set is classed as ADME, organism-based. On the set-up: dose 140 mg/kg. The conditions noted are these: in vivo. The procedure, abridged: as §2
For another data set, the target named is DNA gyrase subunit A (Mycolicibacterium smegmatis, UniProt Q59556). The experiment in a line: Inhibition of Mycobacterium smegmatis DNA gyrase. The procedure, abridged:
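Inhibition of DNA supercoiling by M. smegmatis (MC²) gyrase, run under standard assay conditions. Varying compound amounts were tested against a fixed amount of enzyme, and IC50 was derived from that series. Relaxed circular DNA served as marker, 5% DMSO as solvent control, and moxifloxacin at 5 µg/mL as positive control.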

In data set [13] the test system is Mycobacterium tuberculosis. The data set can be described thus: Antimycobacterial activity against Mycobacterium tuberculosis H37Rv by agar dilution method. Type of data set: functional. Summed up:
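MIC99 was taken as the lowest concentration giving complete inhibition of bacterial growth.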

The subject of another data set is Vero. The experiment in a line: Cytotoxicity against african green monkey Vero cells after 72 hrs by MTT assay. The data set is classed as cell-based. The conditions noted are these: Chlorocebus sabaeus. Summed up:
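Vero cells exposed for 72 h; tested up to 62.5 µg/mL. Viability was read as cellular conversion of MTT to formazan, and IC50 was reported in µM.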

Data set [14] concerns Mus musculus. The data set can be described thus: Phototoxic effect in UV light irradiated mouse assessed as number of mouse bearing erythema at 140 mg/kg, after 4 hrs relative to control. The data set is classed as ADME, organism-based. On the set-up: dose 140 mg/kg. The conditions noted are these: in vivo. The procedure, abridged: as §2
Data set [15] deals with Mycobacterium tuberculosis. The experiment in a line: Antimycobacterial activity against Mycobacterium tuberculosis ATCC 35801 infected CD1 mouse lungs assessed as viable organisms at 50 mg/kg, ip after 35 days relative to control. The data set is classed as functional. The conditions noted are these: route intraperitoneal. Summed up:
(§3)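 CD-1 mice infected intravenously with M. tuberculosis ATCC 35801; intraperitoneal treatment started 10 days after inoculation and continued for 10 days. At 35 days postinfection, spleens and right lungs were removed aseptically and viable organisms counted (log CFU). Counts were compared with vehicle-treated controls.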

The subject of data set [16] is Mycobacterium tuberculosis. The experiment in a line: Antimycobacterial activity against Mycobacterium tuberculosis ATCC 35801 infected CD1 mouse spleen assessed as viable organisms at 50 mg/kg, ip after 35 days relative to control. Type of data set: functional. As to conditions: route intraperitoneal. The procedure, abridged: as §3
Data set [17] deals with Mycobacterium tuberculosis. The experiment in a line: Antimycobacterial activity against Mycobacterium tuberculosis ATCC 35801 infected CD1 mouse lungs assessed as viable organisms at 25 mg/kg, ip after 35 days relative to control. As to conditions: route intraperitoneal. The data set is classed as functional. Summed up: as §3
The test system of data set [18] is Mycobacterium tuberculosis. The experiment in a line: Antimycobacterial activity against Mycobacterium tuberculosis ATCC 35801 infected CD1 mouse spleen assessed as viable organisms at 25 mg/kg, ip after 35 days relative to control. The conditions noted are these: route intraperitoneal. The data set is classed as functional. Summed up:
as §3

DNA gyrase subunit A, sequence (Q59556 whole entry): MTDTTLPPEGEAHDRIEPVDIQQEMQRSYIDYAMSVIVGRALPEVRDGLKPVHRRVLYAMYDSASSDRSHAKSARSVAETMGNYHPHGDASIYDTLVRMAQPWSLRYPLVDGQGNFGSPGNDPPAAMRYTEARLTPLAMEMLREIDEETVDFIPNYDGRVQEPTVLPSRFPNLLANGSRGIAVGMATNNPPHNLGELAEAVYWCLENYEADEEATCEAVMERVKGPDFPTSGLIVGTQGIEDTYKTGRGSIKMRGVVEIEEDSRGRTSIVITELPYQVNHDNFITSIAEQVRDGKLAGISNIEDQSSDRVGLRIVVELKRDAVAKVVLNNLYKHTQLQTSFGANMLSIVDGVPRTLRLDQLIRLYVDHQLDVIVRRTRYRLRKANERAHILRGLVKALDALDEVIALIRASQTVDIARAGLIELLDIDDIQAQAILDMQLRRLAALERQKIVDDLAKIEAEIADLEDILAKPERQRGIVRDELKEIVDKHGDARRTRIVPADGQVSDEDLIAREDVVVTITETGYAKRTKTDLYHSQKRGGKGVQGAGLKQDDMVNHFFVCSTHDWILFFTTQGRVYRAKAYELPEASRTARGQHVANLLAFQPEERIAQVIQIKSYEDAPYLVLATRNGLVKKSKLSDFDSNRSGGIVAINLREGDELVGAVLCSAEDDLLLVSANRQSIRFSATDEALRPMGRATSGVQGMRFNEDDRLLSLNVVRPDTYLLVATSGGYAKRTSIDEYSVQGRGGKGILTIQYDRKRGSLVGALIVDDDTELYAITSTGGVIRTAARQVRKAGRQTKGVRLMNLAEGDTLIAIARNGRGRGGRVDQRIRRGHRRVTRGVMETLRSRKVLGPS

Regarding `CC1COc2c(N3CCN(C(c4ccccc4)c4ccc(Cl)cc4)CC3)c(F)c([N+](=O)[O-])c3c(=O)c(C(=O)O)cn1c23` (configuration not stated), the MIC99 was determined as 0.66 µM (≈ 0.391 µg/mL) in data set [1] and 2.63 µM (≈ 1.56 µg/mL) in data set [13]. Also, the Activity in the data set on Mus musculus [2] is 0.28 mm; in the data set on Mus musculus [3] it was 0.29 mm; in the data set with Mus musculus [4] it was 0.29 mm; in the data set with Mus musculus [5] it was “Non-toxic”; in the data set with Mus musculus [6] it was “Non-toxic”; in the data set on Mus musculus [7], 0.28 mm. Further, the Activity result is on record as “Non-toxic” with Mus musculus [8]; 0.28 mm with Mus musculus [9]; “Non-toxic” with Mus musculus [10]; 0.31 mm in the data set on Mus musculus [11]; “Non-toxic” in the data set with Mus musculus [12]; “Non-toxic” in the data set on Mus musculus [14]. Besides, the IC50 is 16.9 µM on DNA gyrase subunit A and 105 µM with Vero.
For `CC1COc2c(N3CCn4cc(C(=O)O)nc4C3)c(F)c([N+](=O)[O-])c3c(=O)c(C(=O)O)cn1c23` (configuration not stated), the Log10 cfu was determined as 6.08 in [15] and 6.11 in data set [16]. In addition, the MIC99 in [1] stood at 6.61 µM (≈ 3.13 µg/mL); in data set [13], 0.19 µM (≈ 0.0899 µg/mL). This molecule also came in with an IC50 in the data set on Vero of 132 µM.
`CC1COc2c(N3CCN(C)CC3)c(F)cc3c(=O)c(C(=O)O)cn1c23` (configuration not stated) [OFLOXACIN]: the results for the Log10 cfu in data set [15] and in data set [16] were 6.61 and 7.61, respectively. Further, the MIC99 in data set [1] and in [13] was 2.16 µM (≈ 0.781 µg/mL) each time. The IC50 with Vero was > 155 µM.
Take `NNC(=O)c1ccncc1` [ISONIAZID]: the Log10 cfu is reported as 5.86 in [17] and 4.71 in data set [18]. Also, the MIC99 in data set [1] worked out at 45.6 µM (≈ 6.25 µg/mL); in data set [13] it was 0.36 µM (≈ 0.0494 µg/mL). In the data set with Vero, the IC50 was > 456 µM.
Take `CC1COc2c(N3CCSCC3)c(F)c([N+](=O)[O-])c3c(=O)c(C(=O)O)cn1c23` (configuration not stated): the MIC99 in data set [1] and in data set [13] was 1.91 µM (≈ 0.782 µg/mL) each time. Further, the Activity in the data set with Mus musculus [2] was 0.28 mm; with Mus musculus [3], 0.29 mm; in the data set on Mus musculus [4] it was 0.28 mm; in the data set on Mus musculus [5] it was “Non-toxic”; in the data set on Mus musculus [6], “Non-toxic”; in the data set with Mus musculus [7] it was 0.25 mm. The Activity entry in the data set with Mus musculus [8] was “Non-toxic”; in the data set on Mus musculus [9] it was 0.29 mm; in the data set on Mus musculus [10], “Non-toxic”; in the data set on Mus musculus [11], 0.28 mm; with Mus musculus [12] it was “Non-toxic”; in the data set with Mus musculus [14] it was “Non-toxic”. Besides, the figures for the IC50 at DNA gyrase subunit A and with Vero were 122 µM and 153 µM, respectively.
